# Laboratory results reported in ChEMBL document CHEMBL1155470, “Colloid formation by drugs in simulated intestinal fluid” (J Med Chem, 2010).
# How the values were obtained:
# [1] = Colloidal aggregation in fed state simulated intestinal fluid by dynamic light scattering assay in presence of 1.8% DMSO; assay type: physicochemical; conditions: simulated gi fluid
# Summary of the method: (§1)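 Concentrated DMSO stocks diluted into filtered FeSSIF: blank FeSSIF plus 15 mM sodium taurocholate and 3.75 mM lecithin, dissolved at 37 °C. Final DMSO 1% unless otherwise noted. Particle size by dynamic light scattering at 826.6 nm, detector at 90°, 100% laser power. Values are averages of three or more independent measurements at room temperature.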
# [2] = Colloidal aggregation in fed state simulated intestinal fluid at 450 uM by dynamic light scattering-based beads autocorrelation assay in presence of 1.8% DMSO; assay type: physicochemical; conditions: simulated gi fluid
# Summary of the method: (§2)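 FeSSIF samples examined by DLS (826.6 nm laser, 90° detector, room temperature), comparing autocorrelation curves with blank FeSSIF. The micelle background was checked with 200 nm calibration beads diluted in FeSSIF. Drug samples were made by diluting DMSO stocks into filtered FeSSIF (15 mM taurocholate, 3.75 mM lecithin).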
# Cruzipain [3] = molecular target: T1, Cruzipain (Trypanosoma cruzi, UniProt P25779); assay: Inhibition of Trypanosoma cruzi cruzaine preincubated for 5 mins before substrate addition by fluorescence assay in presence of 0.01% Triton X-100
# Cruzipain [4] = molecular target: T1, Cruzipain; assay: Inhibition of Trypanosoma cruzi cruzaine preincubated for 5 mins before substrate addition by fluorescence assay in absence of Triton X-100
# [5] = Colloidal aggregation in fed state simulated intestinal fluid assessed as colloid radius at 10 uM by dynamic light scattering assay in presence of 1% DMSO; conditions: simulated gi fluid
# [6] = Colloidal aggregation in fed state simulated intestinal fluid assessed as colloid radius at 450 uM by dynamic light scattering assay in presence of 1% DMSO; assay type: physicochemical; conditions: simulated gi fluid; summary of the method: as §1
# [7] = Colloidal aggregation in fed state simulated intestinal fluid assessed as colloid radius at 20 uM by dynamic light scattering assay in presence of 1% DMSO; assay type: physicochemical; conditions: simulated gi fluid; summary of the method: as §1
# [8] = Colloidal aggregation in fed state simulated intestinal fluid assessed as colloid radius at 2.5 uM by dynamic light scattering assay in presence of 1% DMSO; assay type: physicochemical; conditions: simulated gi fluid; summary of the method: as §1
# [9] = Colloidal aggregation in fed state simulated intestinal fluid assessed as colloid radius at 200 uM by dynamic light scattering assay in presence of 1% DMSO; assay type: physicochemical; conditions: simulated gi fluid; summary of the method: as §1
# [10] = Colloidal aggregation in fed state simulated intestinal fluid by dynamic light scattering-based beads autocorrelation assay in presence of 1% DMSO; assay type: physicochemical; conditions: simulated gi fluid; summary of the method: as §2
# [11] = Colloidal aggregation in fed state simulated intestinal fluid assessed as colloid radius at 50 uM by dynamic light scattering assay in presence of 1% DMSO; assay type: physicochemical; conditions: simulated gi fluid; summary of the method: as §1
# [12] = Colloidal aggregation in fed state simulated intestinal fluid assessed as colloid radius at 250 uM by dynamic light scattering assay in presence of 1% DMSO; assay type: physicochemical; conditions: simulated gi fluid; summary of the method: as §1
# [13] = Colloidal aggregation in fed state simulated intestinal fluid by dynamic light scattering assay in presence of 0.5% DMSO; assay type: physicochemical; conditions: simulated gi fluid; summary of the method: as §1
# [14] = Colloidal aggregation in fed state simulated intestinal fluid assessed as colloid radius at 5 uM by dynamic light scattering assay in presence of 1% DMSO; assay type: physicochemical; conditions: simulated gi fluid; summary of the method: as §1
# [15] = Colloidal aggregation in fed state simulated intestinal fluid assessed as colloid radius at 500 uM by dynamic light scattering assay in presence of 1% DMSO; assay type: physicochemical; conditions: simulated gi fluid; summary of the method: as §1
# T1 sequence (P25779 whole entry): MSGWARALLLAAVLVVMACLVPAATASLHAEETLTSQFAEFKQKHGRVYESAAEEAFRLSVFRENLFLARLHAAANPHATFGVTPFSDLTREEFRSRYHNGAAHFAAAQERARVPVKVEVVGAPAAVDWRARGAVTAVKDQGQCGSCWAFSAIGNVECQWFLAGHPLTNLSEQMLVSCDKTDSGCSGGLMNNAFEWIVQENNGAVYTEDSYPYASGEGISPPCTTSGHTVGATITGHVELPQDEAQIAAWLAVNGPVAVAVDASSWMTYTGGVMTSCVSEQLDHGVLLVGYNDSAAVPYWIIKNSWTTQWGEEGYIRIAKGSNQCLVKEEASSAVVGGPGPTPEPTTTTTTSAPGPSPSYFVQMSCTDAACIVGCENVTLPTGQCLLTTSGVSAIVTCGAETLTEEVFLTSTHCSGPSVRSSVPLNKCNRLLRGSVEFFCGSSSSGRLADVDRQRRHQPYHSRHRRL
SMILES,IC50 (Cruzipain [3]),IC50 (Cruzipain [4]),also measured
CC(C)OC(=O)C(C)(C)Oc1ccc(C(=O)c2ccc(Cl)cc2)cc1 [FENOFIBRATE],> 500 µM,61 µM,Activity [1]: 450 µM; Activity [2]: Active; Activity [5]: 129 nm; Activity [6]: 113.8 nm
Cc1cc(C#N)cc(C)c1Oc1nc(Nc2ccc(C#N)cc2)nc(N)c1Br [ETRAVIRINE],> 200 µM,4 µM,Activity [9]: 373.3 nm; Activity [10]: Active; Activity [5]: 323.2 nm
Cc1c(O)cccc1C(=O)N[C@@H](CSc1ccccc1)[C@H](O)CN1C[C@H]2CCCC[C@H]2C[C@H]1C(=O)NC(C)(C)C,> 300 µM,144 µM,Activity [7]: 690.7 nm
Cc1c(C)c2c(c(C)c1OC(=O)c1cccnc1)CC[C@@](C)(CCC[C@H](C)CCC[C@H](C)CCCC(C)C)O2 (racemic),> 400 µM,98 µM,Activity [10]: Active; Activity [11]: 55.7 nm; Activity [5]: 104.1 nm
COC(=O)[C@H](c1ccccc1Cl)N1CCc2sccc2C1 [CLOPIDOGREL BISULFATE],> 300 µM,123 µM,
COc1cc2ncnc(Nc3ccc(F)c(Cl)c3)c2cc1OCCCN1CCOCC1 [GEFITINIB],148 µM,88 µM,Activity [12]: 160.1 nm; Activity [13]: 250 µM
C(=C\c1ccccc1)/CN1CCN(C(c2ccccc2)c2ccccc2)CC1 [CINNARIZINE],> 300 µM,124 µM,
CN(C)CCCN1c2ccccc2Sc2ccc(Cl)cc21.Cl [CHLORPROMAZINE HYDROCHLORIDE],,,Activity [15]: 29.2 nm

# Now from value to compound, other results behind:
IC50 (Cruzipain [3]),IC50 (Cruzipain [4]),SMILES,also measured
128 µM,33 µM,O=C(c1ccc(OCCN2CCCCC2)cc1)c1c(-c2ccc(O)cc2)sc2cc(O)ccc12 [RALOXIFENE],Activity [7]: 192.2 nm
> 100 µM,6 µM,COC(=O)C1=C(C)NC(C)=C(C(=O)OCCN2CCN(C(c3ccccc3)c3ccccc3)CC2)C1c1cccc([N+](=O)[O-])c1 (configuration not stated) [MANIDIPINE 6300],Activity [8]: 125.6 nm
> 250 µM,129 µM,Cc1cccc(CN2CCN(C(c3ccccc3)c3ccc(Cl)cc3)CC2)c1.Cl (configuration not stated) [MECLIZINE DIHCL],Activity [14]: 133.3 nm
